Experimental data from ChEMBL document CHEMBL4196121, “Meridianin D Analogues Display Antibiofilm Activity against MRSA and Increase Colistin Efficacy in Gram-Negative Bacteria” (ACS Med Chem Lett, 2018).
pEC50, pIC50: −log10 of the molar value. Calls of active or inactive are those of the source. The calls are words filed in the database; no cut-off is given here.

Key:
Acinetobacter baumannii [1] = experiment: Antibacterial activity against Acinetobacter baumannii isolate 4106 after 16 hrs by broth microdilution assay; assay type: organism-based
Acinetobacter baumannii [2] = experiment: Antibacterial activity against Acinetobacter baumannii ATCC 19606 after 16 hrs by broth microdilution assay; assay type: organism-based, ATCC 19606 = CIP 70.34 = JCM 6841; details: for MIC: […]
Klebsiella pneumoniae [3] = experiment: Potentiation of colistin-induced antimicrobial activity against Klebsiella pneumoniae isolate B9 after 16 hrs in presence of 0.01% triton X-100 by broth microdilution assay; assay type: functional, organism-based
Acinetobacter baumannii [4] = experiment: Potentiation of colistin-induced antimicrobial activity against Acinetobacter baumannii isolate 4106 after 16 hrs in presence of 0.01% triton X-100 by broth microdilution assay; assay type: functional, organism-based
Acinetobacter baumannii [5] = experiment: Antibacterial activity against Acinetobacter baumannii ATCC 17978 after 16 hrs by broth microdilution assay; assay type: organism-based
Escherichia coli [6] = experiment: Antibacterial activity against Escherichia coli ATCC 25922 expressing mcr1 gene after 16 hrs by broth microdilution assay; assay type: organism-based; details: in vitro
Staphylococcus aureus [7] = experiment: Potentiation of vancomycin-induced antibacterial activity against methicillin-resistant Staphylococcus aureus ATCC 43300 assessed as dispersion of preformed biofilm after 24 hrs by crystal violet staining based method; assay type: functional, organism-based; details: ATCC 43300, 24 h
Acinetobacter baumannii [8] = experiment: Potentiation of colistin-induced antimicrobial activity against Acinetobacter baumannii ATCC 17978 assessed as fold reduction in colistin MIC after 16 hrs by broth microdilution assay; assay type: functional
Outline: (§1)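 Analogue at a fixed 60 μM unless otherwise noted, combined with colistin against the Gram-negative strain. Potentiation is read as the fold reduction in colistin MIC relative to colistin alone. A. baumannii 3941/4106 and K. pneumoniae C3/B9 are primary clinical isolates with genomically encoded colistin resistance.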

Staphylococcus aureus [9] = experiment: Antibiofilm activity against methicillin-resistant Staphylococcus aureus ATCC 43300 assessed as dispersion of preformed biofilm at 80 uM after 24 hrs by crystal violet staining based method relative to control; assay type: functional
Staphylococcus aureus [10] = experiment: Inhibition of biofilm formation in methicillin-resistant Staphylococcus aureus ATCC 43300 after 24 hrs by crystal violet staining based method; assay type: functional, organism-based; details: ATCC 43300, 24 h
Outline: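 Read-out is the IC50, taken as the compound concentration that inhibits 50% of MRSA 43300 biofilm formation.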

Staphylococcus aureus [11] = experiment: Antibacterial activity against methicillin-resistant Staphylococcus aureus ATCC 1556 after 16 hrs by broth microdilution assay; assay type: functional; details: ATCC 1556, 16 h
Escherichia coli [12] = experiment: Antibacterial activity against Escherichia coli ATCC 25922 after 16 hrs by broth microdilution assay; assay type: organism-based
Staphylococcus aureus [13] = experiment: Antibiofilm activity against methicillin-resistant Staphylococcus aureus ATCC 43300 assessed induction of dispersion of preformed biofilm after 24 hrs by crystal violet staining based method; assay type: functional, organism-based; details: ATCC 43300, 24 h
Klebsiella pneumoniae [14] = experiment: Antibacterial activity against Klebsiella pneumoniae ATCC 2146 expressing NDM1 gene after 16 hrs by broth microdilution assay; assay type: organism-based; details: for MIC: […]; for Activity: in vitro
Klebsiella pneumoniae [15] = experiment: Potentiation of colistin-induced antimicrobial activity against Klebsiella pneumoniae isolate C3 assessed as fold reduction in colistin MIC after 16 hrs by broth microdilution assay; assay type: functional; outline: as §1
Klebsiella pneumoniae [16] = experiment: Antibacterial activity against Klebsiella pneumoniae isolate C3 after 16 hrs by broth microdilution assay; details: for MIC: […]
Staphylococcus aureus [17] = experiment: Antibacterial activity against methicillin-resistant Staphylococcus aureus ATCC 6538 after 16 hrs by broth microdilution assay; assay type: functional; details: ATCC 6538, 16 h
Acinetobacter baumannii [18] = experiment: Antibacterial activity against Acinetobacter baumannii isolate 5075 after 16 hrs by broth microdilution assay; assay type: organism-based
Acinetobacter baumannii [19] = experiment: Potentiation of colistin-induced antimicrobial activity against Acinetobacter baumannii ATCC 19606 assessed as fold reduction in colistin MIC after 16 hrs by broth microdilution assay; assay type: functional, ATCC 19606 = CIP 70.34 = JCM 6841; outline: as §1
Acinetobacter baumannii [20] = experiment: Antibacterial activity against Acinetobacter baumannii isolate 3941 after 16 hrs by broth microdilution assay; assay type: organism-based
Acinetobacter baumannii [21] = experiment: Antibacterial activity against Acinetobacter baumannii ATCC 17978 expressing mcr1 gene after 16 hrs by broth microdilution assay; assay type: organism-based; details: in vitro
Staphylococcus aureus [22] = experiment: Antibacterial activity against methicillin-resistant Staphylococcus aureus ATCC 43300 after 16 hrs by broth microdilution assay; assay type: functional; details: ATCC 43300, 16 h
Enterococcus faecium = experiment: Antibacterial activity against vancomycin-resistant Enterococcus faecium ATCC 51559 after 16 hrs by broth microdilution assay; assay type: functional; details: ATCC 51559, 16 h
Klebsiella pneumoniae [23] = experiment: Antibacterial activity against Klebsiella pneumoniae isolate B9 after 16 hrs by broth microdilution assay; details: in vivo
Acinetobacter baumannii [24] = experiment: Potentiation of colistin-induced antimicrobial activity against Acinetobacter baumannii isolate 3941 after 16 hrs by broth microdilution assay; assay type: functional, organism-based; outline: as §1
Staphylococcus aureus [25] = experiment: Antibiofilm activity against methicillin-resistant Staphylococcus aureus ATCC 43300 at < 60 uM after 16 hrs by broth microdilution assay; assay type: functional, organism-based
Staphylococcus aureus [26] = experiment: Effect on planktonic growth of methicillin-resistant Staphylococcus aureus ATCC 43300 at 60 uM after 16 hrs by broth microdilution assay; assay type: organism-based
Staphylococcus aureus [27] = experiment: Antibiofilm activity against methicillin-resistant Staphylococcus aureus ATCC 43300 assessed as dispersion of preformed biofilm after 24 hrs by crystal violet staining based method
Escherichia coli [28] = experiment: Potentiation of colistin-induced antimicrobial activity against Escherichia coli ATCC 25922 assessed as fold reduction in colistin MIC after 16 hrs by broth microdilution assay; assay type: functional; outline: as §1
Acinetobacter baumannii [29] = experiment: Potentiation of colistin-induced antimicrobial activity against Acinetobacter baumannii isolate 5075 assessed as fold reduction in colistin MIC after 16 hrs by broth microdilution assay; assay type: functional; outline: as §1
Acinetobacter baumannii [30] = experiment: Potentiation of colistin-induced antimicrobial activity against Acinetobacter baumannii ATCC 17978 expressing mcr1 gene assessed as fold reduction in colistin MIC after 16 hrs by broth microdilution assay; assay type: functional; outline: as §1
Klebsiella pneumoniae [31] = experiment: Potentiation of colistin-induced antimicrobial activity against Klebsiella pneumoniae ATCC 2146 expressing NDM1 gene assessed as fold reduction in colistin MIC after 16 hrs by broth microdilution assay; assay type: functional; outline: as §1
Klebsiella pneumoniae [32] = experiment: Potentiation of colistin-induced antimicrobial activity against Klebsiella pneumoniae isolate B9 assessed as fold reduction in colistin MIC after 16 hrs by broth microdilution assay; assay type: functional; outline: as §1
Acinetobacter baumannii [33] = experiment: Potentiation of colistin-induced antimicrobial activity against Acinetobacter baumannii isolate 4106 assessed as fold reduction in colistin MIC after 16 hrs by broth microdilution assay; assay type: functional; outline: as §1
Escherichia coli [34] = experiment: Potentiation of colistin-induced antimicrobial activity against Escherichia coli ATCC 25922 expressing mcr1 gene assessed as fold reduction in colistin MIC after 16 hrs by broth microdilution assay; assay type: functional; outline: as §1
Klebsiella pneumoniae [35] = experiment: Potentiation of colistin-induced antimicrobial activity against Klebsiella pneumoniae isolate B9 after 16 hrs by broth microdilution assay; assay type: functional, organism-based; outline: as §1

Row | Structure (SMILES) | MIC (Acinetobacter baumannii [1]) [µM] | MIC (Acinetobacter baumannii [2]) [µM] | MIC (Acinetobacter baumannii [5]) [µM] | MIC (Escherichia coli [6]) [µM] | pEC50 (Staphylococcus aureus [7]) | fold change (FC) (Acinetobacter baumannii [8]) | pIC50 (Staphylococcus aureus [10]) | MIC (Escherichia coli [12]) [µM] | pEC50 (Staphylococcus aureus [13]) | MIC (Klebsiella pneumoniae [14]) [µM] | fold change (FC) (Klebsiella pneumoniae [15]) | MIC (Klebsiella pneumoniae [16]) [µM] | MIC (Acinetobacter baumannii [18]) [µM] | fold change (FC) (Acinetobacter baumannii [19]) | MIC (Acinetobacter baumannii [20]) [µM] | MIC (Acinetobacter baumannii [21]) [µM] | MIC (Staphylococcus aureus [22]) [µM] | MIC (Klebsiella pneumoniae [23]) [µM] | Activity (Acinetobacter baumannii [1]) | fold change (FC) (Escherichia coli [28]) | further results
1 | Brc1ccc2[nH]cc(-c3ccnc(NCc4ccccc4)n3)c2c1.Cl | > 200 | > 200 | > 200 | > 200 | < 4.10 | 16 | 5.02 | > 200 | < 4.10 | > 200 | 512 | > 200 | > 200 | 16 | > 200 | > 200 | 6.25 | > 200 |  |  | Activity (Klebsiella pneumoniae [3]): inactive; Activity (Acinetobacter baumannii [4]): inactive; Activity (Staphylococcus aureus [9]): 26.2%; MIC (Staphylococcus aureus [11]): 6.25 µM; MIC (Staphylococcus aureus [17]): 6.25 µM; MIC (Enterococcus faecium): 25 µM; Activity (Acinetobacter baumannii [24]): Active
2 | Cl.Nc1nc(-c2c[nH]c3ccc(Br)cc23)c[nH]1 |  |  |  |  | < 4.00 |  |  |  | 3.99 |  |  |  |  |  |  |  | 25 |  | Toxic |  | Activity (Staphylococcus aureus [25]): inactive; Activity (Acinetobacter baumannii [2]): Toxic; Activity (Acinetobacter baumannii [5]): Toxic; Activity (Klebsiella pneumoniae [14]): Toxic; Activity (Klebsiella pneumoniae [16]): Toxic; Activity (Acinetobacter baumannii [18]): Toxic; Activity (Acinetobacter baumannii [20]): Toxic; Activity (Staphylococcus aureus [26]): Toxic; Activity (Klebsiella pneumoniae [23]): Toxic
3 | CCCCn1cc(-c2ccnc(N)n2)c2cc(Br)ccc21.Cl | > 200 | > 200 | > 200 | > 200 |  | 16 | 4.42 | > 200 | < 3.80 | > 200 |  | > 200 | > 200 | 16 | > 200 | > 200 | 50 | > 200 |  | 16 | EC50 (Staphylococcus aureus [27]): Not Active
4 | CCCn1cc(-c2ccnc(N)n2)c2cc(Br)ccc21.Cl | > 200 | > 200 | > 200 | > 200 |  | 16 | 4.16 | > 200 |  | > 200 |  | > 200 | > 200 |  | > 200 | > 200 | 100 | > 200 |  | 16 | fold change (FC) (Acinetobacter baumannii [29]): 128; fold change (FC) (Acinetobacter baumannii [30]): 4; fold change (FC) (Klebsiella pneumoniae [31]): 16; fold change (FC) (Klebsiella pneumoniae [32]): 512; fold change (FC) (Acinetobacter baumannii [33]): 64; fold change (FC) (Escherichia coli [34]): 4; Activity (Klebsiella pneumoniae [35]): Active
5 | CCNc1nccc(-c2c[nH]c3ccc(Br)cc23)n1.Cl | > 200 | > 200 | > 200 | > 200 | 4.18 | 16 | 4.61 | > 200 | 4.12 | > 200 | 512 | > 200 | > 200 | 16 | > 200 | > 200 | 50 | > 200 |  | 8 | Activity (Klebsiella pneumoniae [3]): inactive; Activity (Acinetobacter baumannii [4]): inactive; fold change (FC) (Acinetobacter baumannii [29]): 16; fold change (FC) (Acinetobacter baumannii [30]): 128; fold change (FC) (Klebsiella pneumoniae [31]): 16; fold change (FC) (Klebsiella pneumoniae [32]): 512; fold change (FC) (Acinetobacter baumannii [33]): 512; Activity (Acinetobacter baumannii [24]): Active; fold change (FC) (Escherichia coli [34]): 16; Activity (Klebsiella pneumoniae [35]): Active
6 | CNc1nccc(-c2c[nH]c3ccc(Br)cc23)n1.Cl | > 200 | > 200 | > 200 | > 200 | 4.15 |  | 4.54 | > 200 | 4.14 | > 200 | 512 | > 200 | > 200 | 16 | > 200 | > 200 | 100 | > 200 |  |  | Activity (Klebsiella pneumoniae [35]): Active
7 | CN(C)c1nccc(-c2c[nH]c3ccc(Br)cc23)n1.Cl | > 200 | > 200 | > 200 | > 200 |  |  | 4.63 | > 200 | < 3.80 | > 200 |  | > 200 | > 200 |  | > 200 | > 200 | 100 | > 200 |  |  | EC50 (Staphylococcus aureus [27]): Not Active
8 | Cl.Nc1nc(-c2c[nH]c3cc(Br)ccc23)c[nH]1 |  |  |  |  | < 4.00 |  |  |  | 4.00 |  |  |  |  |  |  |  | 25 |  | Toxic |  | Activity (Staphylococcus aureus [25]): inactive; Activity (Acinetobacter baumannii [2]): Toxic; Activity (Acinetobacter baumannii [5]): Toxic; Activity (Klebsiella pneumoniae [14]): Toxic; Activity (Klebsiella pneumoniae [16]): Toxic; Activity (Acinetobacter baumannii [18]): Toxic; Activity (Acinetobacter baumannii [20]): Toxic; Activity (Staphylococcus aureus [26]): Toxic; Activity (Klebsiella pneumoniae [23]): Toxic
9 | Cl.Nc1nccc(-c2c[nH]c3cc(Br)ccc23)n1 |  |  |  |  |  | 2 | 4.06 |  |  |  |  |  |  |  |  |  | > 200 |  |  | 0 | fold change (FC) (Acinetobacter baumannii [29]): 4; fold change (FC) (Acinetobacter baumannii [30]): 32; fold change (FC) (Klebsiella pneumoniae [31]): 2; fold change (FC) (Klebsiella pneumoniae [32]): 64; fold change (FC) (Acinetobacter baumannii [33]): 64; fold change (FC) (Escherichia coli [34]): 2
10 | CCCn1cc(-c2ccnc(N)n2)c2ccc(Br)cc21.Cl |  |  |  |  |  |  | 4.46 |  | < 3.80 |  |  |  |  | 16 |  |  | 200 |  | Toxic |  | Activity (Acinetobacter baumannii [2]): Toxic; Activity (Acinetobacter baumannii [5]): Toxic; Activity (Klebsiella pneumoniae [14]): Toxic; Activity (Klebsiella pneumoniae [16]): Toxic; Activity (Acinetobacter baumannii [18]): Toxic; Activity (Acinetobacter baumannii [20]): Toxic; Activity (Klebsiella pneumoniae [23]): Toxic; EC50 (Staphylococcus aureus [27]): Not Active
